Compound activity as filed in PubChem BioAssay.
TRPC4 block: blocks the mouse TRPC4 cation channel | Q9QUQ5 | HEK293 TRPC4beta/mu-opioid, DAMGO-evoked Fluo4 calcium flux; hits give low values | B-score at 10 µM | 300,000 compounds, 0.39% hits;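 active = B-score over 3 SD under the library average, no early fluorescence shift, positive overall ratio signal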
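material = TRPC4beta/mu-opioid receptor HEK293 cell line | probe or stimulus = sequential submaximal and maximal DAMGO stimulation | compound dosing = one concentration per compound | measured by = Fluo4 Ca2+ flux fluorescence | evaluation = integrated fluorescence ratio relative to baseline, converted to per-well B score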
TRPC6 act: activators of mouse TRPC6 channel; Q61143; HEK293-TRPC6 membrane potential dye fluorescence; hits give high values; B-score at 10 µM; 310,000 compounds, 0.13% hits; AID 2550;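 active = B-score of the integrated fluorescence ratio above library mean plus 3 SD, and starting fluorescence ratio within library mean plus 5 SD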;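 also: higher score means more depolarization so channel activation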
Target sequence (Q61143 whole entry, looked up): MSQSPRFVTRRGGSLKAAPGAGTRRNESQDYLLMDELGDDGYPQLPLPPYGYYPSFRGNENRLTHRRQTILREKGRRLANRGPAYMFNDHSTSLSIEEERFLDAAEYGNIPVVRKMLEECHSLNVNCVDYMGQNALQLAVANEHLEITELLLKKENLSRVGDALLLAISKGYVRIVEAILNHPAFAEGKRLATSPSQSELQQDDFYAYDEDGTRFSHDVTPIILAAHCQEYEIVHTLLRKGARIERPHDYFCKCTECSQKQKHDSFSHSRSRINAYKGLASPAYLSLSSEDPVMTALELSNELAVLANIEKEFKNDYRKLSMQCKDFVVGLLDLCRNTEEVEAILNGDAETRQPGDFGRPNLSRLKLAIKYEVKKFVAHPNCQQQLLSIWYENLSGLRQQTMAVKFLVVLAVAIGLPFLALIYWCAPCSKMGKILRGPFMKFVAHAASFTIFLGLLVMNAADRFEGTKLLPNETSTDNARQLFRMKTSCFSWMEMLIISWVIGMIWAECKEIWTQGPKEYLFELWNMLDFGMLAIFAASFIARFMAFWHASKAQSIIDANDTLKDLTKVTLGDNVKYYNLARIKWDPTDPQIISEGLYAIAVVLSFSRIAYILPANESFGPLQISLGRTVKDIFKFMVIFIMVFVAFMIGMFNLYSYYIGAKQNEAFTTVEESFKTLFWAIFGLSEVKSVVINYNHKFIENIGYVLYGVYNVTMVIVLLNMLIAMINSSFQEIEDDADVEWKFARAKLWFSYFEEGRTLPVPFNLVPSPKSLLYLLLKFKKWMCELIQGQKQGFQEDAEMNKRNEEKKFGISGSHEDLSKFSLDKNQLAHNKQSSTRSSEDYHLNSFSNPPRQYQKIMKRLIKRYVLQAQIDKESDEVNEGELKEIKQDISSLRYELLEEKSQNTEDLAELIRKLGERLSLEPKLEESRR
TRPC6 inh: blocks the mouse TRPC6 cation channel; 310,000 compounds, 1.1% hits; AID 2553; Q61143; B-score at 10 µM; HEK293-TRPC6, membrane potential dye, ACh-evoked depolarization; hits give low values;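 active = B-score under library mean minus 3 SD, initial fluorescence not abnormally high, positive integrated signal ratio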;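 also: B-score derived from integrated fluorescence ratio over the kinetic read; more negative B-score means stronger inhibition of depolarization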
TRPC4 agonist: activators of mouse TRPC4 channel; 310,000 compounds, 0.49% hits; B-score at 10 µM; AID 2237; HEK293 TRPC4beta/mu-opioid, Fluo4 calcium fluorescence; hits give high values; Q9QUQ5;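 active = B-score above 5 SD of library B-scores, and initial fluorescence ratio not above library mean plus 5 SD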;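 also: positive B-score marks a calcium rise read as TRPC4 activation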
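System: HEK293 cells stably co-expressing mouse TRPC4beta and mu-opioid receptor; Schedule: Fluo4 dye loading 45 min at room temperature, 110 s recording; Detection: Fluo4 fluorescence, kinetic; Evaluation: B-scored integrated calcium fluorescence ratio; Controls: buffer (low) and maximal DAMGO (high).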
TRPC4 potent: allosterically enhances the mouse TRPC4 cation channel; HEK293 TRPC4beta/mu-opioid, DAMGO EC20, Fluo-4 Ca2+ flux; hits give high values; 310,000 compounds, 0.42% hits; B-score at 10 µM;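 active = B-score of calcium response area above 5 SD of library B-scores, with initial fluorescence ratio within 5 SD of library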;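 also: B-score of integrated fluorescence ratio over time as area under calcium response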
TRPC4 spec 2: second selectivity test of TRPC6 inhibitors: effect on mouse TRPC4; HEK293 TRPC4/MOR, membrane potential dye fluorescence; channel activated by saturating DAMGO dose; inhibition, % at 10 µM; AID 2776; shares compounds with TRPC6 inh; 920 compounds, 42% hits;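 active = compounds whose fluorescence signal differed from control wells by over 3 SD, either direction, in both duplicate plates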
TRPC4 spec: tests whether TRPC6 inhibitors also affect mouse TRPC4; activity change, negative = inhibition, % at 10 µM; 920 compounds, 61% hits; AID 2777; HEK293 TRPC4/mu-opioid, membrane potential fluorescence; shares compounds with TRPC6 inh;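 active = rise or fall in signal beyond 3 SD of buffer-only wells in both replicate plates, either sign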;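 also: integrated kinetic ratio of fluorescence range over baseline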
HEK293 MPD ctr 2-1: parental HEK293 nonspecific activity of TRPC6 inhibitors, second screen; AID 2779; shares compounds with TRPC6 inh; parental HEK293 membrane potential dye fluorescence; maximal acetylcholine challenge after compound addition; 920 compounds, 31% hits; signal change vs control, % at 10 µM;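 active = membrane potential signal moving either way by over 3 SD of the maximum-effect control, in both duplicate plates, meaning non-specific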
HEK293 MPD ctr-1: checks TRPC6 inhibitor effects in parental HEK293 cells | shares compounds with TRPC6 inh | parental HEK293 membrane potential dye fluorescence | membrane potential signal change, % at 10 µM | 920 compounds, 60% hits | AID 2780;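 active = membrane potential signal shifting up or down by more than 3 SD of buffer-only wells, on both duplicate plates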
HEK293 MPD ctr-2: parental HEK293 nonspecific activity of TRPC6 modulators. shares compounds with TRPC6 inh. membrane potential dye fluorescence. membrane potential signal change, % at 10 µM. 2,400 compounds, 51% hits. AID 488924;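 active = membrane potential signal moves up or down beyond 5 SD from buffer-only wells, on both duplicate plates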
HEK293 MPD ctr 2-2: second counter-screen for TRPC6 modulators: effect in parental HEK293 cells; 2,400 compounds, 14% hits; shares compounds with TRPC6 inh; membrane potential dye fluorescence; after compound, maximal acetylcholine stimulation; inhibition, % at 10 µM;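 active = membrane potential signal drops by more than 5 SD from the mean control signal, in both duplicate plates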;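 also: plate controls were acetylcholine ECmax control wells for no effect and buffer only wells for full effect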
TRPC4 ctr mod: selectivity of TRPC6 modulators against mouse TRPC4; shares compounds with TRPC6 inh; HEK293 TRPC4/mu-opioid, membrane potential fluorescence; percent change from control (negative = decrease, positive = increase), % at 10 µM; 2,400 compounds, 69% hits; AID 488927;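 active = membrane potential signal moved up or down beyond 5 SD of buffer control wells, in both duplicate plates, actives on both sides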;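 also: plate controls were assay buffer wells for no effect and DAMGO maximal-effect wells for full effect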
TRPC4/MOR inh 2: second check of whether TRPC6 modulators also affect mouse TRPC4. shares compounds with TRPC6 inh. AID 488928. HEK293 TRPC4/mu-opioid, membrane potential dye fluorescence; stimulated with maximal-effect DAMGO. inhibition, % at 10 µM. 2,400 compounds, 55% hits;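 active = drop in membrane potential signal beyond 5 SD of the control wells in both duplicate plates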;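 also: TRPC4 counter screen for TRPC6 hits run under conditions tuned for TRPC6 not TRPC4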
TRPC6 block conf: mouse TRPC6 inhibitor confirmation; inhibition, % at 10 µM; shares compounds with TRPC6 inh; HEK293-TRPC6, membrane potential dye, ACh-evoked depolarization; 3,300 compounds, 43% hits;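 active = fluorescence ratio falls more than 5 SD below the full-stimulation control mean, in both duplicate runs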;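 also: integrated fluorescence ratio of peak minus minimum over baseline after agonist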
TRPC6 act confirm: mouse TRPC6 activator confirmation | shares compounds with TRPC6 inh | HEK293-TRPC6 membrane potential dye fluorescence, FDSS | activation, % at 10 µM | 2,800 compounds, 11% hits | AID 488961;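 active = ratio signal rise beyond 5 SD above unstimulated control wells' mean, seen in both duplicate runs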;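 also: plate controls were buffer EC0 wells for no effect and acetylcholine ECmax response for full effect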
* = called active by the depositor; i = inactive; x = no result given. Hits are enriched below; roughly 2.3% of the tested compounds scored in any of these assays.

SMILES	TRPC4 block	TRPC6 act	TRPC6 inh	TRPC4 agonist	TRPC4 potent	TRPC6 block conf	TRPC6 act confirm	others
O=Cc1ccc2ccc3cccnc3c2n1	i	i	-9.85*	i	i	78.5%*	i	HEK293 MPD ctr-2=-386.0%*;HEK293 MPD ctr 2-2=95.0%*;TRPC4 ctr mod=-60.0%*;TRPC4/MOR inh 2=68.5%*
C=CCOc1ccc(Br)cc1CNC(C)(C)C	i	i	-6.13*	i	i	80.5%*	x	HEK293 MPD ctr-2=213.5%*;HEK293 MPD ctr 2-2=98.0%*;TRPC4 ctr mod=52.0%*;TRPC4/MOR inh 2=99.5%*
O=C(Nc1cccc(Cl)c1N1CCOCC1)c1cccnc1Cl	i	i	i	i	i	x	x
COc1ccc(O)c(/C=N/NC(=O)c2cc(=O)[nH]c3ccccc23)c1	i	i	i	i	i	x	x
CCCCOc1ccc(CN=C(N)N)cc1Cl	i	i	i	i	i	x	x
CCc1ccc(N=C2N=C(N)c3ccccc32)cc1	i	i	-7.84*	i	i	70.6%*	i	TRPC4 spec 2=27.5%*;TRPC4 spec=-21.1%*;HEK293 MPD ctr 2-1=i;HEK293 MPD ctr-1=-465.0%*
Cc1ccc2nc(-c3cccc(S(=O)(=O)N4CC(C)OC(C)C4)c3)cn2c1 (stereo not given)	i	i	i	i	i	x	x
Cc1ccc(C)c(NC(=O)CN2C(=O)COc3ccc(S(=O)(=O)N4CCCC4)cc32)c1	i	i	i	i	i	x	x
CCN(CCN(C)C)C(=O)c1ccc2c(c1NCCO)C(=O)c1ccccc1C2=O	i	i	-5.89*	i	i	45.0%*	i	HEK293 MPD ctr-2=-168.0%*;HEK293 MPD ctr 2-2=i;TRPC4 ctr mod=-34.5%*;TRPC4/MOR inh 2=49.0%*
COc1ccc(/C(C)=N/NC(=O)Cn2nc([N+](=O)[O-])cc2C)cc1	i	i	i	i	i	x	x
Cc1cc(Nc2ccc(Cl)cc2)nc(NCc2ccccc2)n1	i	i	i	i	i	x	x
CCn1c(/C=C/N(C)c2ccccc2)[n+](CC)c2ccc(Cl)cc21	i	i	-8.64*	i	i	64.8%*	i	TRPC4 spec 2=i;TRPC4 spec=-28.6%*;HEK293 MPD ctr 2-1=24.5%*;HEK293 MPD ctr-1=-411.0%*
CCN(CC)CCNc1cc(C)c(C#N)c2nc3ccccc3n12	i	i	-10.9*	i	i	71.0%*	i	HEK293 MPD ctr-2=-411.0%*;HEK293 MPD ctr 2-2=96.5%*;TRPC4 ctr mod=-66.5%*;TRPC4/MOR inh 2=62.5%*
O=[N+]([O-])C1=CC=C2C(=NC3(CCCCC3)N2O)C1=NC1CCCCC1	i	i	i	i	i	x	x
NS(=O)(=O)c1ccc(CCNCc2ccccc2OCc2ccc(Cl)cc2)cc1	-5*	i	-6.82*	i	i	61.5%*	i	TRPC4 spec 2=30.5%*;TRPC4 spec=i;HEK293 MPD ctr 2-1=i;HEK293 MPD ctr-1=2.1%*
O=C(/C=C/c1ccccc1)NCCc1c[nH]c2ccccc12	i	i	i	i	i	x	x
COc1cccc(/C=N/NC(=O)Cn2ccnc2C)c1	i	i	i	i	i	x	x
Oc1ccccc1N=Nc1ccccc1O	i	i	i	i	i	x	x
Cc1ccc(-c2csc(NC(=O)CSc3nc(C)cc(=O)[nH]3)n2)cc1	i	i	-7.66*	i	i	i	i	TRPC4 spec 2=i;TRPC4 spec=i;HEK293 MPD ctr 2-1=260.5%*;HEK293 MPD ctr-1=i
Cc1ccc(S(=O)(=O)N2CCN(C(=O)c3cccc(F)c3)CC2)cc1	i	i	-6.11*	i	i	69.5%*	x	HEK293 MPD ctr-2=i;HEK293 MPD ctr 2-2=i;TRPC4 ctr mod=i;TRPC4/MOR inh 2=i
c1ccc2nc3c(nc2c1)c1ccccc1n3CCN1CCOCC1	i	i	-5.12*	i	i	i	i	HEK293 MPD ctr-2=i;HEK293 MPD ctr 2-2=i;TRPC4 ctr mod=-8.5%*;TRPC4/MOR inh 2=34.0%*
Cc1cc(C)cc(-n2c(C)c3c(C)nnc(C)c3c2C)c1	i	i	-7.64*	i	i	i	i	TRPC4 spec 2=54.5%*;TRPC4 spec=-18.9%*;HEK293 MPD ctr 2-1=i;HEK293 MPD ctr-1=-215.5%*
O=C1Nc2cc(C(=O)N3CCN(c4ccccc4F)CC3)ccc2NC1CSCc1ccccc1F (stereo not given)	i	i	i	i	i	x	x
CCn1c(SCC(=O)Nc2cc3oc4ccccc4c3cc2OC)nnc1-c1cccs1	i	i	i	i	i	x	x
CCOC(=O)c1c(CN2CCN(C)CC2)n(-c2ccccc2)c2cc(Br)c(O)cc12	i	i	i	i	i	x	x
SMILES	TRPC4 block	TRPC6 act	TRPC6 inh	TRPC4 agonist	TRPC4 potent	TRPC6 block conf	TRPC6 act confirm	others
O=C(NCCN1CCOCC1)c1cnn2c(-c3ccccc3)cc(-c3ccccc3)nc12	i	i	-7.48*	i	i	i	i	TRPC4 spec 2=i;TRPC4 spec=i;HEK293 MPD ctr 2-1=i;HEK293 MPD ctr-1=-130.0%*
CSc1nccc(Oc2ccc(C#N)cc2)n1	i	i	i	i	i	x	x
O=C(Nc1ccc(Cl)c(Cl)c1)c1ccc(Cl)c(Cl)c1	i	i	i	i	i	x	x
CC12CCC(C(=O)N(NC(=O)c3cc(Cl)ccc3O)C1=O)C2(C)C (stereo not given)	i	i	i	i	i	x	x
Cc1oc(-c2ccc(Cl)cc2)nc1CN1CCCC(C(=O)NCc2ccco2)C1 (stereo not given)	i	15.7*	-6.7*	i	i	47.0%*	92.5%*	HEK293 MPD ctr-2=114.5%*;HEK293 MPD ctr 2-2=i;TRPC4 ctr mod=20.0%*;TRPC4/MOR inh 2=51.0%*
Cc1ccc(NC(=S)Nc2ccc(Cl)c(Cl)c2)c(OC(F)F)c1	i	i	i	i	i	x	x
